From ChEMBL document CHEMBL1142787, “Bicyclic nucleoside inhibitors of Varicella-Zoster virus: the effect of branching in the p-alkylphenyl side chain” (Bioorg Med Chem Lett, 2005) come the findings set out here.

For assay [1], the system named is HEL (human embryonic lung fibroblasts). Kind of assay: Cytotoxic concentration required to inhibit Hel cell growth by using DMSO as solvent.
A short description of assay [2]: Effective concentration required to reduce Varicella Zoster virus OKA plaque formation by using DMSO as solvent. Type of assay: functional, Human alphaherpesvirus 3.
The nature of assay [3]: Effective concentration required to reduce thymidine kinase-Varicella Zoster virus YS/R plaque formation by using DMSO as solvent. Format: functional, Human alphaherpesvirus 3.
Assay [4] can be described thus: Minimal cytotoxic concentration required to alter microscopically detectable cell morphology. Format: functional. The procedure, abridged: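 Cell morphology scored by microscopy; compounds dissolved in neat DMSO, then diluted in biological media to stock solutions of ca. 50–200 μM with 1% DMSO; MCC recorded as the minimal concentration that alters microscopically detectable morphology.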

As usually defined, the CC50 is the concentration at which the toxic effect on the cells reaches its halfway point. Lower therefore signals greater toxicity to the cells. One may read the EC50 as the concentration giving half of the maximal effect. Turning to `Nc1nc2c(ncn2COCCO)c(=O)[nH]1` [ACYCLOVIR], the CC50 in assay [1] is greater than 400 µM. The half-maximal effective concentration (EC50) in assay [2] was 1.5 µM; in assay [3], 53 µM. In assay [4], this compound gave an MCC greater than 200 µM.
